ChEMBL document CHEMBL1123543, “3,7-Diazabicyclane: a new narcotic analgesic” (J Med Chem, 1986)
Active and inactive are the calls of the source.

How the values were obtained:
Mus musculus [1] = experiment: Effective dose for analgetic activity on subcutaneous administration in mice using Writhing test; type: functional; details: sc
Method in brief: (§1)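 Mouse acetic acid writhing assay. Compounds were given as methanesulfonic acid salts, dissolved in deionized water and injected subcutaneously. ED50 values and 95% confidence limits were calculated by the Litchfield–Wilcoxon method.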

Opioid receptor = Opioid receptor (Rattus norvegicus, UniProt P33533+P34975+P33535); experiment: Concentration required to inhibit opiate receptor using radioligand [3H]- Etorphine; type: protein assay
Rattus norvegicus [2] = experiment: Effective dose for analgetic activity on intracerebroventricular administration in rats using tail flick test; Inactive; type: functional, organism-based
Method in brief: (§2)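 Rats had cannulae stereotaxically implanted in the lateral ventricle (AP 0.0, L 2.0 from bregma, 3.5 mm below dura) and recovered for 2 weeks. Methanesulfonate salts in artificial rat CSF were injected icv at 10 μL over 30 s, with doses given as total amount. CSF alone served as control. After 0.5 h of acclimation in restraint, the tail was immersed 5 cm in 55 °C water at 5, 10, 15 and 20 min. Withdrawal latency was timed with a 30 s cutoff, averaging three observations. ED50 and 95% confidence limits were derived by Litchfield–Wilcoxon.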

Mus musculus [3] = experiment: Effective dose for analgetic activity on subcutaneous administration in mice using Writhing test; Inactive; type: functional, organism-based; method in brief: as §1
Mus musculus [4] = experiment: Effective dose for analgetic activity on subcutaneous administration in mice using Writhing test; Inactive at 460 uM/kg; type: functional, organism-based; method in brief: as §1
Rattus norvegicus [5] = experiment: Effective dose for analgetic activity on intracerebroventricular administration in rats using tail flick test; Inactive at 780 nM; type: functional, organism-based; method in brief: as §2
Rattus norvegicus [6] = experiment: Effective dose for analgetic activity on intracerebroventricular administration in rats using tail flick test; type: functional; method in brief: as §2

Row | SMILES | ED50 (Mus musculus [1]) [µmol/kg] | IC50 (Opioid receptor) [nM] | ED50 (Rattus norvegicus [2]) | ED50 (Mus musculus [3]) | ED50 (Mus musculus [4]) | ED50 (Rattus norvegicus [5]) | ED50 (Rattus norvegicus [6]) [nM]
1 | COC(c1cccc(O)c1)C1C2CN(C)CC1CN(C)C2 (stereo not drawn) | 0.56 | 2300 | – | – | – | – | –
2 | COC(c1ccccc1)C1C2CN(C)CC1CN(C)C2 (stereo not drawn) | – | 7200 | inactive | inactive | – | – | –
3 | CCC(=O)OC(c1ccccc1)C1C2CN(C)CC1CN(C)C2 (stereo not drawn) | – | 7600 | – | – | inactive | inactive | –
4 | CCC(=O)OC(c1cccc(O)c1)C1C2CN(C)CC1CN(C)C2 (stereo not drawn) | 0.85 | 530 | – | – | – | – | 25
5 | CN1CC[C@]23c4c5ccc(O)c4O[C@H]2[C@@H](O)C=C[C@H]3[C@H]1C5 [MORPHINE] | 3 | – | – | – | – | – | 23
